Laboratory results reported in ChEMBL document CHEMBL3272123, “11,12-secoprostaglandins. 4. 7-(N-alkylmethanesulfonamido) heptanoic acids” (1977).
The source made the active and inactive calls. The calls are words filed in the database; no cut-off is given here.

Assays:
[1] = organism: Mus musculus; test: Stimulation of prostanoid receptor-mediated cAMP-[14C] production in Charles River CD-1 mouse ovary at 0.1 ug/ml preincubated with adenine-8-[14C] for 1 hr followed by compound addition measured after 30 mins in presence of theophylline relative to control; format: tissue-based; conditions: Female gonad
In short: (§1)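 Ovaries from virgin female mice over 70 days old, denuded of fat; three ovaries (15-25 mg) per flask in aerated Krebs-Ringer phosphate pH 7.2 with 1 μCi adenine-8-¹⁴C, 1 h at 37 °C with shaking. Theophylline and compound (in Me₂SO) added, then 30 min at 37 °C. Stopped with TCA, tissue homogenized, ¹⁴C-cAMP isolated. Fold increase = treated/untreated cAMP; 2-3-fold taken as significant.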

[2] = organism: Mus musculus; test: Stimulation of prostanoid receptor-mediated cAMP-[14C] production in Charles River CD-1 mouse ovary at 1 ug/ml preincubated with adenine-8-[14C] for 1 hr followed by compound addition measured after 30 mins in presence of theophylline relative to control; format: tissue-based; conditions: Female gonad; in short: as §1
[3] = organism: Mus musculus; test: Stimulation of prostanoid receptor-mediated cAMP-[14C] production in Charles River CD-1 mouse ovary at 10 ug/ml preincubated with adenine-8-[14C] for 1 hr followed by compound addition measured after 30 mins in presence of theophylline relative to control; format: tissue-based; conditions: Female gonad; in short: as §1
[4] = organism: Mus musculus; test: Stimulation of prostanoid receptor-mediated cAMP-[14C] production in Charles River CD-1 mouse ovary at 25 ug/ml preincubated with adenine-8-[14C] for 1 hr followed by compound addition measured after 30 mins in presence of theophylline relative to control; format: tissue-based; conditions: Female gonad; in short: as §1
[5] = organism: Mus musculus; test: Stimulation of prostanoid receptor-mediated cAMP-[14C] production in Charles River CD-1 mouse ovary at 100 ug/ml preincubated with adenine-8-[14C] for 1 hr followed by compound addition measured after 30 mins in presence of theophylline relative to control; format: tissue-based; conditions: Female gonad; in short: as §1
[6] = system: Cavia porcellus; test: Antithrombotic activity in po dosed guinea pig assessed as inhibition of collagen-induced platelet aggregation; format: functional
[7] = organism: Mus musculus; test: Stimulation of prostanoid receptor-mediated cAMP-[14C] production in Charles River CD-1 mouse ovary at 0.01 ug/ml preincubated with adenine-8-[14C] for 1 hr followed by compound addition measured after 30 mins in presence of theophylline relative to control; format: tissue-based; conditions: Female gonad; in short: as §1
[8] = organism: Mus musculus; test: Stimulation of prostanoid receptor-mediated cAMP-[14C] production in Charles River CD-1 mouse ovary at 0.05 ug/ml preincubated with adenine-8-[14C] for 1 hr followed by compound addition measured after 30 mins in presence of theophylline relative to control; format: tissue-based; conditions: Female gonad; in short: as §1
[9] = system: Cavia porcellus; test: Antithrombotic activity in ip dosed guinea pig assessed as inhibition of collagen-induced platelet aggregation; format: functional
[10] = organism: Bos taurus; test: Inhibition of cAMP phosphodiesterase in beef heart using cAMP as substrate at 100 ug/ml
In short: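 Beef heart cAMP phosphodiesterase tested against 0.4 mM cAMP substrate.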

| SMILES | fold change (FC) [1] | fold change (FC) [2] | fold change (FC) [3] | fold change (FC) [4] | fold change (FC) [5] | ED50 [6] [mg/kg] | fold change (FC) [7] | fold change (FC) [8] | Activity [6] | ED50 [9] [mg/kg] | inhibition [10] |
| --- | --- | --- | --- | --- | --- | --- | --- | --- | --- | --- | --- |
| CCCCCC(O)CCCC(CCCCCCC(=O)O)C(C)=O (racemic) | 1 | 2 | 11 | 14 | 23 |  |  |  |  |  |  |
| CCCCC[C@H](O)CCCN(CCCCCCC(=O)O)S(C)(=O)=O | 1 | 8 | 54 | 55 | 68 | 5 |  |  |  |  |  |
| CCCCC[C@H](O)/C=C/[C@H]1[C@H](O)CC(=O)[C@@H]1CCCCCCC(=O)O [ALPROSTADIL] | 29 | 54 | 60 | 62 | 62 |  | 8 | 25 | inactive | 0.02 |  |
| CCCCCCCCCN(CCCCCCC(=O)O)S(C)(=O)=O |  |  | 13 | 14 | 15 |  |  |  |  |  |  |
| CCCCCC(O)CCCN(CCCCOCC(=O)O)S(C)(=O)=O (racemic) |  |  | 24 | 27 | 38 |  |  |  |  |  |  |
| CCCCC[C@@H](O)CCCN(CCCCCCC(=O)O)S(C)(=O)=O |  |  | 23 | 25 | 45 | 8.2 |  |  |  |  |  |
| CS(=O)(=O)N(CCCCCCC(=O)O)CCCC1(O)CCCCC1 |  |  | 3 | 5 | 10 |  |  |  |  |  |  |
| CCCCC[C@H](O)CCC1CCC(=O)[C@@H]1CCCCCCC(=O)O (some centres undefined) |  | 10 | 25 | 26 | 19 |  |  |  |  |  |  |
| CCCCCC(O)C#CCN(CCCCCCC(=O)O)S(C)(=O)=O (racemic) |  |  | 21 | 21 | 36 |  |  |  |  |  |  |
| CCCCCC(O)CCCN(C/C=C\CCCC(=O)O)S(C)(=O)=O (racemic) |  |  | 16 | 18 | 37 |  |  |  |  |  |  |
| CCCCCC(O)/C=C/CN(C/C=C\CCCC(=O)O)S(C)(=O)=O (racemic) |  |  | 11 | 19 | 27 |  |  |  |  |  |  |
| CCCCCC(O)CCCN(CC#CCCCC(=O)O)S(C)(=O)=O (racemic) |  |  | 21 | 30 | 39 |  |  |  |  |  |  |
| CCCCCC(O)CCCN(CCCCCCC(=O)O)S(C)(=O)=O (racemic) |  |  | 40 | 56 | 61 | 6 |  |  |  |  | inactive |
